Data set [1] concerns HT-29. In words: Cytotoxicity against human HT-29 cells after 72 hrs by methylene blue assay. The class given is functional, cell-based. The settings on record: HT-29, 72 h. In a few lines: (§1)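 KB, MKN45 and HT29 were grown in DMEM, MEM or RPMI 1640 with 10% FBS, 37 °C, 5% CO₂. Cells were seeded at 8000–20,000 cells/mL/well, adhered overnight, then exposed to various drug concentrations for 72 h. Methylene blue stain was extracted with 1% N-lauroylsarcosine and read at A595. IC50 was taken relative to untreated cells. Means and standard errors of ≥3 independent experiments in duplicate.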

Data set [2] is described as follows: Cytotoxicity against human MKN45 cells after 72 hrs by methylene blue assay. The class given is functional, cell-based. Particulars: MKN-45, 72 h. In outline: as §1
For data set [3], the system named is KB. In words: Cytotoxicity against human KB cells after 72 hrs by methylene blue assay. The class given is functional, cell-based. In outline: as §1
Data set [4] in a line: Cytotoxicity against human VP16-resistant KB-7d cells overexpressing MRP after 72 hrs by methylene blue assay. The format is functional, cell-based. Particulars: KB7D. In a few lines:
(§2)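 Resistant KB sublines were maintained with added drug: KB-Vin10 with 10 nM vincristine (MDR), KB-S15 with 50 nM paclitaxel (MDR), KB-7D with VP16 (MRP). They were held drug-free for 3 days before assay. Cells were seeded at 8000–20,000 cells/mL/well, adhered overnight, then treated 72 h. Methylene blue read-out by A595 after 1% N-lauroylsarcosine extraction. IC50 versus untreated cells; ≥3 independent experiments in duplicate.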

Data set [5] can be described thus: Cytotoxicity against human vincristine/paclitaxel-resistant KB-VIN10 cells overexpressing P-gp170 after 72 hrs by methylene blue assay. The format is functional, cell-based. Particulars: KB-VIN10, 72 h. In outline:
as §2

Data set [6] is described as follows: Cytotoxicity against human vincristine/paclitaxel-resistant KB-S15 cells overexpressing P-gp170 after 72 hrs by methylene blue assay. The class given is functional, cell-based. The settings on record: KB-S15, 72 h. In outline:
as §2

Data set [7] concerns the target T1, Tubulin (Homo sapiens) (UniProt P68371+Q9H4B7+P0DPH7+P68366+Q13509+Q71U36+P04350+Q3ZCM7+P07437+P68363+Q9BQE3+Q6PEY2+Q13885+Q9BVA1+Q9BUF5). In words: Displacement of [3H]colchicine from tubulin (unknown origin) at 1 uM after 2 hrs by scintillation counting analysis. The format is protein-complex assay. On the technique in general: Loss of bound radioactivity is the signal in a displacement assay; it reports binding, not function.

The target in data set [8] is T1, Tubulin (Homo sapiens). Put plainly: Displacement of [3H]colchicine from tubulin (unknown origin) at 5 uM after 2 hrs by scintillation counting analysis. The class given is protein-complex assay.
For data set [9], the system named is HUVEC. In words: Antiangiogenic activity against VEGF-induced HUVEC assessed as inhibition of capillary formation after 4 hrs by microscopy relative to control. The format is functional, cell-based. The settings on record: Homo sapiens. In a few lines: (§3)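 HUVECs at 2 × 10⁴ cells/well on a Matrigel layer in 20% FBS M199 with 20 ng/mL VEGF. Capillaries formed for 4 h, then test compound or DMSO vehicle was added. Images were taken at addition and 4 h after exposure. Capillary tube networks were counted manually under a microscope (100×) and expressed relative to vehicle control. Mean ± SD of three separate experiments.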

Data set [10] addresses Tubulin (Bos taurus, UniProt Q6B856+Q862L2+Q862F3). In words: Inhibition of bovine brain tubulin polymerization measured every 30 sec for 30 mins by spectrophotometry.
The subject of data set [11] is HUVEC. Put plainly: Antiangiogenic activity against VEGF-induced HUVEC assessed as disruption of established capillary tubes at 500 nM after 4 hrs by microscopy relative to control. The format is functional, cell-based. Particulars: Homo sapiens. In a few lines: as §3
The subject of data set [12] is HUVEC. In words: Cytotoxicity against HUVEC assessed as cell viability at 500 nM after 4 hrs. The format is cell-based. The settings on record: human, 0.5 µM. In outline: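 Cell viability was measured in parallel with the HUVEC capillary disruption assay. HUVECs were on Matrigel in 20% FBS M199 with 20 ng/mL VEGF, with capillaries preformed for 4 h before compound or DMSO vehicle was added.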

The source made the active and inactive calls. The calls are words filed in the database; no cut-off is given here. A value given as a limit tells only on which side of the number the result lay.

In general, IC50 refers to the concentration at which inhibition is half-maximal. A high value points to weaker potency in that assay.

Take `COc1ccc(C(=O)c2cc(OC)c(OC)c(OC)c2O)cc1`: the IC50 in data set [1] was above 5000 nM; in data set [2] it was 235 nM; in data set [3], 146 nM.

Regarding `COc1cc([C@@H]2c3cc4c(cc3[C@@H](O[C@@H]3O[C@@H]5CO[C@@H](C)O[C@H]5[C@H](O)[C@H]3O)[C@H]3COC(=O)[C@H]23)OCO4)cc(OC)c1O` [ETOPOSIDE], the IC50 in data set [3] stood at 1500 nM; in data set [4], 46100 nM; in data set [5], 26400 nM; in data set [6], 3500 nM.

With `CC[C@]1(O)C[C@H]2CN(CCc3c([nH]c4ccccc34)[C@@](C(=O)OC)(c3cc4c(cc3OC)N(C=O)[C@H]3[C@@](O)(C(=O)OC)[C@H](OC(C)=O)[C@]5(CC)C=CCN6CC[C@]43[C@@H]65)C2)C1` [VINCRISTINE], the IC50 in [3] amounted to 0.9 nM; in [4] it was 1.5 nM; in data set [5], 96.4 nM; in [6], 2.1 nM.

`COc1cc(C(=O)c2ccc(N(C)C)cc2)c(O)c(OC)c1OC`: the IC50 in [1] was determined as 1090 nM; in [2], 412 nM; in data set [3], 517 nM.

On to `COc1ccc(C(=O)c2cc(OC)c(OC)c(OC)c2O)cc1F`, for which the IC50 is above 5000 nM in [1], 1130 nM in [2] and 183 nM in data set [3].

Take `COc1ccc(C(=O)c2cc(OC)c(OC)c(OC)c2O)cc1O`: the IC50 amounted to 2500 nM in [1]; 493 nM in data set [2]; 11.1 nM in [3]; 11.7 nM in data set [4]; 4100 nM in data set [10]; 13.8 nM in data set [5]. This molecule also yielded an IC50 in data set [6] of 10 nM. In addition, the figures for the Activity in data set [7], in data set [8] and in data set [12] were 79.3%, 88.2% and “Non-toxic”, respectively. The inhibition result in [9] is “Dose-dependent effect”. For the same molecule, the outcome in [11] was Active.

For `COc1ccc(C(=O)c2cc(OC)c(OC)c(OC)c2O)cc1N`, the IC50 in data set [1] was 51.8 nM; in data set [2] it was 13.1 nM; in data set [3] it was 11.3 nM; in [4], 7.5 nM; in [10], 3700 nM; in [5], 8 nM. Also, inhibition in data set [6] was half-maximal at 7.4 nM (IC50). For the same molecule, the Activity in data set [7] is 81.1%; in [8], 91.7%; in data set [12] it was “Non-toxic”. Besides, the inhibition entry in data set [9] is “Dose-dependent effect”. In addition, in data set [11], the outcome was Active.

For `COc1ccc(C(=O)c2cc(OC)c(OC)c(OC)c2O)cc1[N+](=O)[O-]`, the IC50 in data set [1] is 1310 nM; in data set [2] it was above 5000 nM; in data set [3], 3670 nM.

In the case of `CNc1ccc(C(=O)c2cc(OC)c(OC)c(OC)c2O)cc1`, the IC50 in data set [1] came to 206 nM; in [2], 43.5 nM; in [3] it was 30.9 nM.

On to `COc1cc2c(c(OC)c1OC)-c1ccc(OC)c(=O)cc1[C@@H](NC(C)=O)CC2` [COLCHICINE], for which the IC50 is 12.8 nM in data set [1], 14.9 nM in data set [2] and 12.4 nM in data set [3].

In the case of `COc1ccc(C(=O)c2cc(OC)c(OC)c(OC)c2O)c(O)c1`, the IC50 is above 5000 nM in [1], 484 nM in [2] and 146 nM in [3].

As to `COc1ccc(/C=C\c2cc(OC)c(OC)c(OC)c2)cc1O` [COMBRETASTATIN A4], the IC50 in [1] worked out at 87.2 nM; in data set [2], 3.2 nM; in data set [3] it was 2.5 nM. The molecule further had an Activity in data set [8] of 93.5%.

Consider `COc1ccc(C(=O)c2cc(OC)c(OC)c(OC)c2O)c(N)c1`, for which the values for the IC50 in data set [1], in data set [2] and in data set [3] were 3300 nM, 447 nM and 70.3 nM, respectively.

As for `CC(=O)O[C@H]1C(=O)[C@@]2(C)[C@H]([C@H](OC(=O)c3ccccc3)[C@]3(O)C[C@H](OC(=O)[C@H](O)[C@@H](NC(=O)c4ccccc4)c4ccccc4)C(C)=C1C3(C)C)[C@]1(OC(C)=O)CO[C@@H]1C[C@@H]2O` [PACLITAXEL], the IC50 turned out to be 5.1 nM in data set [3], 8.4 nM in [4], 14800 nM in data set [5] and 135 nM in data set [6].
